# Measurements from PMC11605122 (Nature Communications, 2024).
# Experiments:
# BAT, eWAT, iWAT = test: UCP1 and TH protein; assay type: in vivo, mouse
# eWAT, iWAT, BAT = test: PKA Thr197 and HSL Ser660 phosphorylation; assay type: in vivo, mouse; conditions: DIO mice, G49
# Summary of the method: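 Tissue lysates were cleared twice at 98,560 × g for 40 min at 4 °C; protein was measured by BCA. After transfer, loading was checked with Ponceau. Membranes were blocked with 6% skimmed milk in TBS-0.05% Tween-20 for 2 h at RT, then incubated with primary antibodies overnight at 4 °C.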
# liver Cd11b+Ly6g+ cells = test: liver neutrophils; assay type: in vivo, mouse; conditions: DIO mice, G49
# Summary of the method: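 Liver non-parenchymal cells underwent ACK red-cell lysis (5 min, RT) and were washed in HBSS. They were stained 20 min at RT with CD45-FITC, CD11b-PECy7 and Ly6G-PE, then acquired on a FACSCanto II.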
# plasma adiponectin = assay type: in vivo, mouse; conditions: DIO mice, 24 h post-injection
# Summary of the method: (§1)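 Plasma ALT was read with Reflotron strips and plasma TGs by colorimetric assay. Serum FGF21 and plasma adiponectin and insulin were measured by ELISA.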
# [1] = peptide concentration in plasma; assay type: in vivo, mouse; conditions: DIO mice, 24 h post-injection, 100 nmol/kg s.c., n = 5; cAMP bioassay
# Summary of the method: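 Plasma activity was read in a cAMP assay on CHO cells expressing human GLP-1R, in HBSS pH 7.4 with 25 mM HEPES, 0.1% BSA and 0.5 mM IBMX. Serial dilutions were run in duplicate for 30 min at RT with HTRF detection. Standards were reference peptide spiked into 0.2% (final) naïve plasma. Sample ratio = sample EC50/reference EC50; concentration = known top concentration/ratio.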
# eWAT and iWAT weight = assay type: in vivo, mouse
# brown adipocytes [2] = test: brown adipocytes treated with serum of G49-treated mice; assay type: cell-based, mouse; conditions: serum from mice receiving G49 for 72 h
# Summary of the method: (§2)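 Brown preadipocytes were immortalised by retroviral SV40 Large T (20% FBS, 8 μg/mL polybrene, 48 h) at 70–80% confluence. Differentiation began with 2 days in induction medium (0.5 μM dexamethasone, 0.5 mM IBMX, indomethacin, 1 μM rosiglitazone).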
# plasma ALT = assay type: in vivo, mouse; conditions: DIO mice
# Summary of the method: as §1
# [3] = gene expression in mouse tissues/SVF; assay type: in vivo
# plasma/serum FGF21 = assay type: in vivo, mouse; conditions: DIO mice, G49
# Summary of the method: as §1
# brown adipocytes [4] = test: OCR in differentiated brown adipocytes; assay type: cell-based, mouse; conditions: G49, 16 h
# Summary of the method: as §2
# body weight, HFD-fed = assay type: in vivo, mouse
# liver histology = assay type: in vivo, mouse; conditions: DIO mice
# [5] = fatty acid oxidation in liver tissue; assay type: in vivo, mouse; conditions: DIO mice, G49, 72 h
# Summary of the method: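 Frozen liver (30 mg) was homogenised in cold STE buffer (25 mM Tris-HCl, sucrose, 1 mM EDTA, pH 7.4), sonicated 10 s and spun at 420 × g for 10 min at 4 °C. The supernatant was used for the oxidation reaction. Radioactive acid-soluble metabolites were counted by scintillation and expressed as nmol/g liver/h.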
# brown adipocytes [6] = test: lipolysis in brown adipocytes; assay type: cell-based, mouse; conditions: G49, brown adipocytes, 500 nM, 4 h
# [7] = tested on: mouse adipocytes from eWAT; test: lipolysis; assay type: cell-based; conditions: isolated adipocytes from eWAT, 500 nM G49, 4 h
# plasma TGs = assay type: in vivo, mouse; conditions: DIO mice, G49, time course
# Summary of the method: as §1
# energy expenditure = assay type: in vivo, mouse; conditions: DIO mice, G49, day 3, light and dark phases
# Summary of the method: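 Mice entered metabolic cages 2 days before the first s.c. dose, which was given every 2 days. Indirect calorimetry parameters were then recorded for the following 3 days.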
# [8] = tested on: primary mouse hepatocytes; test: insulin-induced AKT Ser473 phosphorylation in hepatocytes; assay type: cell-based; conditions: pre-treatment with G49
# Summary of the method: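 Primary hepatocytes came from non-fasted male C57BL/6J mice fed HFD for 12 weeks, with or without in vivo treatment, by two-step collagenase perfusion. Cells were spun at 60 × g, purified on isotonic Percoll (1:1) at 230 × g and seeded on collagen. They were cultured 24 h at 37 °C, 5% CO2 before exposure to the test compound.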
# [9] = F4/80 and TH immunostaining of eWAT; assay type: in vivo, mouse; conditions: G49, 6 h
# [10] = liver-to-body weight ratio; assay type: in vivo, mouse; conditions: DIO mice, G49, 6 h
# [11] = MRI body composition, total/visceral fat, lean mass; assay type: in vivo, mouse
sequence,measurement,setting,value
HSQGTFTSDYSKYLEEEAVRLFIC (40 kDa PEG) WLMNT-amide acetate salt [G49],UCP1 protein,"BAT, eWAT, iWAT; Adipoq−/− mice, G49",no increase in UCP1 protein levels was found
same,UCP1 expression in BAT,"BAT, eWAT, iWAT; DIO mice, G49 + ATGLi, 72 h",suppression of G49 effects on UCP1 expression and BAT temperature
same,UCP1 protein in BAT,"BAT, eWAT, iWAT; DIO mice, G49 + GCGRant",did not present an increase in UCP1 protein levels
same,UCP1 and TH protein in BAT,"BAT, eWAT, iWAT; DIO mice, G49, 1 week","increase in thermogenic-related genes (Cpt1b, Dio2, CoxIVi1, Ucp1, Th, Fgf21) and protein levels of UCP1 and TH in BAT"
same,UCP1 protein in BAT,"BAT, eWAT, iWAT; FGF21Alb-KO mice, G49, 1 week",a lower effect of G49 in increasing in UCP1 protein levels in BAT
same,UCP1 protein in BAT,"BAT, eWAT, iWAT; FGF21Alb-KO mice, G49 plus recombinant murine FGF21",markedly increased UCP1 protein levels and BAT temperature
same,UCP1 and TH protein,"BAT, eWAT, iWAT; eWAT, G49, 1 week",higher UCP1 and TH protein content
same,UCP1 protein,"BAT, eWAT, iWAT; iWAT, G49, 1 week",a similar improvement was found
same,PKA/HSL phosphorylation (lipolytic molecular signature),"eWAT, iWAT, BAT; BAT",not in brown adipose tissue (BAT)
same,PKA/HSL phosphorylation (lipolytic molecular signature),"eWAT, iWAT, BAT; iWAT",also found in iWAT
same,hepatic neutrophil infiltration,liver Cd11b+Ly6g+ cells,an increase in hepatic neutrophil infiltration
same,"plasma adiponectin, early",plasma adiponectin,increase in adiponectin was observed as early as 24 h post-injection
same,peptide plasma level,[1],121.7 ± 12.88 nM
same,"fat depots (eWAT, iWAT)","eWAT and iWAT weight; DIO mice, G49 + ATGLi, 72 h",without reduction in fat depots
same,eWAT and iWAT depots,"eWAT and iWAT weight; FGF21Alb-KO mice, G49, 1 week",a partial reduction of eWAT and iWAT depots
same,Ucp1 mRNA and UCP1 protein,brown adipocytes [2],increased Ucp1 mRNA and UCP1 protein levels
same,ALT elevation,"plasma ALT; G49 + GCGRant, 6 h",hepatic lipid overload and ALT elevation were not observed
same,ALT activity,"plasma ALT; G49, 6 h","an increase in lipid accumulation analyzed by H&E and oil-red O staining of liver sections, liver-to-body weight ratio, and alanine aminotransferase (ALT) activity"
same,hepatic Cpt1a and Ppara mRNAs,"[3]; DIO mice, G49",concomitant increase in hepatic Cpt1a and Ppara mRNAs
same,hepatic Srebf1 and Fasn mRNA,"[3]; DIO mice, G49 + ATGLi, 6 h",Srebf1 and Fasn mRNAs were reduced
same,liver Fgf21 mRNA upregulation,"[3]; DIO mice, G49 + ATGLi, 72 h",G49-mediated Fgf21 mRNA upregulation in the liver was also abolished
same,hepatic Fasn and Srebf1 mRNA,"[3]; DIO mice, G49 + GCGRant, 6 h",reduced by the presence of GCGRant
same,thermogenic-related genes in BAT,"[3]; DIO mice, G49, 1 week","increase in thermogenic-related genes (Cpt1b, Dio2, CoxIVi1, Ucp1, Th, Fgf21)"
same,Th mRNA in BAT,"[3]; DIO mice, G49 with blockade of GCGR",maintained G49-mediated increase in Th mRNA levels
same,Fgf21 mRNA in BAT,"[3]; FGF21Alb-KO mice, G49, 72 h",Fgf21 mRNA upregulation was not observed in BAT
same,Fgf21 mRNA in eWAT and iWAT,"[3]; FGF21Alb-KO mice, G49, 72 h",Fgf21 mRNA levels were upregulated in eWAT and iWAT
same,Th and cytokine mRNA in SVF,"[3]; SVF of eWAT, G49, 6 h and 24 h","an increase of Th mRNA at 6 h and a peak of Il14, Il10, and Il13 that declined at 24 h post-G49 treatment"
same,angiogenesis and beiging-related genes,"[3]; eWAT, G49, 1 week","Increases in angiogenesis (Vegf) and beiging-related genes (Cidea, Prdm16, CoxIVi1, Ucp1, Th, Cpt1a)"
same,M2 markers and Th mRNA,"[3]; eWAT, G49, 6 h","upregulated mRNA levels of M2 markers (Arg1, Il10, Tgfb) as well as Th"
same,"Acta2, Tgfb, Mmp9 mRNA","[3]; eWAT, G49, 6 h and day 7","transient increase in Acta2, Tgfb, and Mmp9 mRNA levels that declined at day 7"
same,Srebf1 and Fasn mRNA,"[3]; liver, DIO mice, G49, 6 h",both were elevated at 6 h post-G49 treatment
same,liver Fgf21 expression and FGF21 plasma levels,plasma/serum FGF21,reached significant increases at 12 h post-first G49 dose
same,mitochondrial respiration,brown adipocytes [4],an increase in mitochondrial respiration
same,body weight,"body weight, HFD-fed; Adipoq−/− DIO mice, G49, 3–7 days",body weight stabilized in the period of 3–7 days in Adipoq^−/− mice
same,body weight,"body weight, HFD-fed; DIO female mice, G49, 1 week",Body weight loss in the absence of a reduction in cumulative food intake
same,body weight,"body weight, HFD-fed; DIO mice, G49 + Ex9-39 + GCGRant",failed to decrease body weight in the presence of both antagonists
same,body weight loss,"body weight, HFD-fed; DIO mice, G49 without ATGLi, 72 h",11.8 ± 0.51%
same,body weight loss,"body weight, HFD-fed; DIO mice, G49 without antagonist, day 7 (antagonist experiment)",23.2 ± 1.45%
same,body weight,"body weight, HFD-fed; FGF21Alb-KO mice, HFD, G49, 3–7 days",body weight stabilized in G49-treated FGF21^Alb-KO mice in the period of 3–7 days
same,body weight,"body weight, HFD-fed; UCP1−/− mice, HFD, G49, beyond 72 h",did not lose weight beyond this time-point
same,effect in lean mice,"body weight, HFD-fed; lean mice, G49","mild and changes were found only in the short-term body weight loss, the early lipolytic response and the reduction of eWAT"
same,body weight loss,"body weight, HFD-fed; male DIO mice, G49 20 nmol/kg, 1 week",6.9 ± 0.89%
same,body weight loss,"body weight, HFD-fed; male mice, normal cycle, G49, 1 week",16.1 ± 0.72%
same,body weight loss,"body weight, HFD-fed; male mice, reversed light/dark cycle, G49, 1 week",20.1 ± 0.49%
same,hepatic lipid overload,"liver histology; G49 + ATGLi, 6 h",absent in mice co-treated with ATGLi
same,"lipid accumulation, liver sections","liver histology; G49, 6 h",an increase in lipid accumulation
same,hepatic fatty acid oxidation,[5],concomitant increase in hepatic Cpt1a and Ppara mRNAs (Fig. 3J) and fatty acid oxidation (FAO)
same,lipolysis,brown adipocytes [6],up-regulated lipolysis
same,glycerol and FFA release,[7],increased glycerol and FFA release
same,circulating TGs,plasma TGs,reached maximal levels at 24 h and decreased to basal levels at 48 h post-G49 treatment
same,energy expenditure,energy expenditure,a significant increase in EE
same,insulin-induced AKT Ser473 phosphorylation,[8],increased insulin sensitivity manifested by elevations in insulin-induced AKTSer473 phosphorylation
same,F4/80 and TH positive immune cells,[9],F4/80 and Tyrosine Hydroxylase (TH) positive immune cells were found in some eWAT areas
same,liver-to-body weight ratio,[10],"an increase in lipid accumulation analyzed by H&E and oil-red O staining of liver sections, liver-to-body weight ratio, and alanine aminotransferase (ALT) activity"
same,visceral fat,"[11]; Adipoq−/− mice, G49, 1 week, vs Adipoq+/+",lower reduction in visceral fat
same,total and visceral adiposity,"[11]; DIO mice, G49 + GCGRant, 6 h",abolished the acute effects of G49 in reducing total and visceral adiposity at 6 h post-injection
same,"adiposity, fat mass, eWAT and iWAT weight","[11]; DIO mice, G49 with antagonists, alone or in combination, day 7","its administration with antagonists, either alone or in combination, totally blocked this effect"
